L major viab = reduces viability of Leishmania major promastigotes; resazurin fluorescence viability; inhibition, % at 10 µM; 9% of 200,000 active; in the data active = inhibition above about 50%;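 also: promastigotes grown with compound for 44 hours at 28 °C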
bCat nuc transl = alters nuclear translocation of beta-catenin in HeLa cells; nuclear translocation activity, % at 5 µM; 0.3% of 190,000 active; immunofluorescence imaging;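 active = nuclear translocation activity above 50% at 5 µM, with a well cell count of 50 or more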;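 also: per-cell ratio of nuclear to cytoplasmic median beta-catenin stain intensity; plate controls were DMSO negative control for no effect and GSK-3 inhibitor IX positive control for full effect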
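test system = HeLa cells, endogenous beta-catenin | dosing = single 5 µM dose plus 0.02–20 µM confirmation series | times = compound treatment 24 h, 37°C, 5% CO2 | technique = beta-catenin immunofluorescence imaging with DAPI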
Dynein transport = dynein cargo transport inhibition | 0.47% of 220,000 active | AID 1381 | 3617.4 mouse cells, GR-EGFP nuclear translocation imaging; test concentration mostly 20 µM; stimulated with dexamethasone, 1 µM; active compounds read low | z-score, hits read low;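 active = plate z-score of nuclear minus cytoplasmic receptor signal below a set negative limit, without overly bright fluorescence or cell loss, cut at about -3.5 in these data, passing the limit was not always enough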;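 also: z-score of nuclear minus cytoplasmic ring GR-EGFP intensity difference per well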
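Buffer or medium: tet-free, stripped-serum medium; Also added: dexamethasone, 1.0 µM final; Technique: high-content fluorescence imaging after fixation; Times: 48 h induction, 1 h compound, 30 min dex at 37 °C; Read-out: per-cell GR-EGFP intensity, nucleus versus surrounding cytoplasmic ring, well-averaged.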
HSV replic up = HSV replication enhancement; HSV replication augmentation in cells, fold increase; maximum fold increase; 0.005% of 220,000 active; AID 1956; in the data active = maximum fold increase above about 1.5; tested in PC3 cells
MT stabilize HCS = microtubule stabilization, imaging screen. HeLa tubulin immunostaining HCS, 24 h; share of cells brighter than vehicle mean+2SD. % tubulin-high responders, % at 10 µM. 0.83% of 200,000 active. AID 2205;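 active = plate Z-score above 3 for both tubulin-high and condensed-nucleus cell shares, with cell loss under 80%, at 10 µM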;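 also: anti alpha tubulin signal scored within the nucleus-defined area of each cell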
The depositor's hits bear a star; i = inactive; ? = inconclusive; nt = not tested or not shown. Only some compounds are listed: those with a hit (about 8.9% of all), similar ones and a draw of the others.

SMILES | L major viab | bCat nuc transl | Dynein transport | HSV replic up | MT stabilize HCS
CCC(=O)NC(=S)NNC(=O)c1ccc(OC)cc1 | 0 | 1 | -0.52 | i | 2
CCOC(=O)C1CCN(S(=O)(=O)c2cccc(-c3cn4cc(Cl)ccc4n3)c2)CC1 | 1 | 1 | -0.34 | i | 2
Cc1ccc(OCC(=O)N2CCOCC2)cc1C | -6 | 2 | -0.68 | i | 4
CCCCCNc1nc(-c2ccccc2)nc(-n2ccnc2)n1 | 40 | -1 | 0.11 | i | 1
CCOc1ccc(NC(=O)c2cc3cc4ccc(OC)cc4nc3o2)cc1 | 100* | nt | -0.038 | i | 2
Cc1ccc(C)c(N(C(=O)CCC(=O)Nc2cc(C)on2)C(C(=O)NC2CCCC2)c2ccco2)c1 (stereo not given) | 90* | -6 | 0.51 | i | 2
c1ccc(COc2ccccc2CNC2CCCC2)cc1 | 70* | -1 | -0.32 | i | 2
O=C1C2=C(NC(=S)NC2c2ccc(Cl)cc2)NC(c2ccc(Cl)cc2)N1c1ccc(Cl)cc1 (stereo not given) | 100* | -1 | 0.3 | i | 3
COc1cccc2sc(/N=C/N(C)C)nc12 | nt | 0 | 0.12 | i | nt
CCN(CCCNC(=O)c1c(C)cc(=O)oc1C)c1ccccc1 | 7 | -1 | -1.6 | i | 6
COCCCNC(=S)N1CCN(S(=O)(=O)c2ccc(OC)cc2)CC1 | -2 | -1 | 0.23 | i | 5
CC1=C(C(=O)OCc2ccccc2)C(/C=C/c2ccccc2)NC(=S)N1 (stereo not given) | 38 | -1 | -0.18 | i | 5
Cc1ccc(S(=O)(=O)/N=C2/NC(=O)/C(=C/c3cccnc3)S2)cc1 | -13 | 2 | 0.28 | i | 4
Clc1ccc(-n2ncc3c(NCCCn4ccnc4)ncnc32)cc1 | 100* | -3 | 0.14 | i | 1
Cc1c(Cc2ccccc2)c(=O)oc2cc(OC(=O)c3ccccc3)ccc12 | -4 | -2 | -0.81 | i | 3
CCOc1ccc(CNCc2cccnc2)cc1 | 90* | 4 | -0.19 | i | 2
COC(=O)c1sccc1NC(=O)c1cccs1 | nt | 0 | -0.26 | i | nt
C=CCc1ccc(OCCOCCNCCCC)c(OC)c1 | 96* | 0 | 0.1 | i | 1
S=C(NCC1CCCO1)NC12CC3CC(CC(C3)C1)C2 (stereo not given) | 62* | -1 | 0.53 | i | 2
c1ccc(-c2ccccc2OCCCN2CCCCCC2)cc1 | 98* | 7 | -0.92 | i | 6
COCCNC(=O)c1cc(S(=O)(=O)N(C)c2ccccc2OC)ccc1C | nt | 1 | 0.46 | i | nt
CCCCC/C=N\NC(=O)Cc1ccc([N+](=O)[O-])cc1 | -3 | 0 | -0.22 | i | 3
CN(C)CCNC(=O)c1cccc(S(=O)(=O)Nc2ccccc2F)c1 | -2 | -2 | 0.18 | i | 3
CC(C)(O)C#Cc1ccc(CN2CCN(CCc3ccccc3)C(CCO)C2)s1 (stereo not given) | 80* | 1 | -0.24 | i | 2
COc1ccc(NC(=O)Cc2coc3cc(C)ccc23)cc1S(=O)(=O)N1CCOCC1 | -6 | -1 | -0.38 | i | 4
SMILES | L major viab | bCat nuc transl | Dynein transport | HSV replic up | MT stabilize HCS
Cc1ccc(Nc2nc(NCCO)nc(N3CCCC3)n2)cc1 | nt | nt | nt | i | nt
N#CC1=C(N)C(C#N)(C#N)[C@H](c2ccoc2)[C@H]2CN(Cc3ccccc3)CC=C12 | 56* | 5 | -8 | ? | 3
CC(=O)NC1C(c2nc3ccccc3s2)=C(c2ccccc2)C(=O)N1c1ccc(C)cc1 (stereo not given) | 97* | nt | -0.6 | i | 1
O=C(NC(=S)Nc1ccccc1)c1cc([N+](=O)[O-])ccc1N1CCOCC1 | -1 | -1 | -0.54 | i | 2
COc1cc2c(C#N)c(N3CCCC3)nc(N)c2c(N)n1 | nt | -1 | -0.2 | i | nt
COc1ccc(NC(=O)/C(C#N)=C\c2ccc(N3CCOCC3)o2)cc1 | -1 | 2 | -1.1 | nt | 2
CC12CNCC(C)(CN(C(c3ccccc3)c3ccccc3)C1)C2 | 100* | 5 | 0.22 | i | 3
COc1cc2c(cc1OC)C(C1C(=O)CCCC1=O)N(C(=O)CCl)CC2 (stereo not given) | 29 | -3 | -0.35 | i | 5
CC(C)(C)c1ccc(/C=N/OCC(=O)NCc2ccc(F)cc2)cc1 | -2 | nt | -0.0084 | i | 12*
COc1ccc(-c2c[n+]3c(n2-c2ccccc2)CCCCC3)cc1 | 99* | 1 | -0.19 | i | 7
Cc1cc(Cl)ccc1OCC(=O)NCCCN1CCOCC1 | 92* | -2 | -0.39 | i | 3
Cc1cccc(OCC(=O)N2CCN(C(=O)c3ccc([N+](=O)[O-])cc3)CC2)c1 | -1 | 1 | -0.36 | i | 2
Cn1c(=O)[nH]c(=O)c2c1nc(NC1CCCCC1)n2Cc1ccccc1 | -5 | -2 | 0.13 | i | 8
c1ccc(Cc2ccc(OCCCNC3CCCC3)cc2)cc1 | 100* | 0 | -1 | i | 7
CC(C)C(=O)Nc1cccc(-c2cnc3ccccc3n2)c1 | 6 | nt | 0.49 | i | 1
S=C(Nc1ccc(Cl)cc1)NC1CC2CCCC(C1)N2C1CCCC1 (stereo not given) | 77* | nt | 1 | i | 1
CCN(CC)CCN(Cc1cc2cc(C)cc(C)c2[nH]c1=O)C(=S)NCc1ccco1 | 38 | -1 | -0.2 | nt | 3
O=C(C1CCCO1)N1CCN(C(=S)Nc2ccc(F)cc2)CC1 (stereo not given) | 56* | 0 | 0.9 | i | 2
CCCCN(CC)CCCNC(=O)c1cn(CC)c2ccc(S(=O)(=O)N3CCc4ccccc4C3)cc2c1=O | 98* | -4 | 1.3 | i | 3
Cc1ccc(C2C3=C(CCCC3=O)N=C3c4ccccc4C(=O)C32)cc1 (stereo not given) | 67* | -2 | -0.018 | i | 4
Cc1noc(C)c1S(=O)(=O)N(CC(=O)Nc1ccc2c(c1)OCO2)c1ccc(C(C)C)cc1 | 10 | -6 | -0.43 | i | 7
O=C(C1CCCO1)N1CCN(C(=S)Nc2ccc(F)c(Cl)c2)CC1 (stereo not given) | -5 | 4 | -1.5 | i | 2
Cc1ccc(-c2nnc(SCc3ccc(C#N)cc3)n2Cc2ccco2)cc1 | 66* | 0 | -0.62 | i | 4
Cc1cc(NC(=O)CSc2nnc(-c3c[nH]c4ccccc34)n2-c2ccc(Cl)cc2)no1 | 89* | 8 | -0.16 | i | 2
CCOc1cc(CNc2ccc(N(C)C)cc2)cc(Br)c1OCC(=O)NC(C)(C)C | 101* | 7 | -0.88 | i | 2

Source: PubChem
